Here are results for 16 molecules from PubChem BioAssay AID2311 (NMMLSC, 2010).

For one experiment, the target named is Regulator of G-protein signaling 19 (Homo sapiens) (UniProt P49795). Nature of the experiment: RGS19-Galphao binding modulators, analog potency, SAR follow-up, biochemical, SAR compounds, multiplexed bead flow cytometry (AID 2311). The settings on record: Bead-bound RGS19 and AF488-Galphao binding. In a few lines: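 Material – Bead-immobilised biotinylated RGS19 in an RGS bead multiplex · Control set – DMSO wells and RGS-free bead controls · Timing – 30–90 min compound exposure at room temperature · Signal – high-throughput flow cytometry, median green fluorescence of RGS19-coated beads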
Sequence of Regulator of G-protein signaling 19 (Homo sapiens) (P49795 whole entry, looked up): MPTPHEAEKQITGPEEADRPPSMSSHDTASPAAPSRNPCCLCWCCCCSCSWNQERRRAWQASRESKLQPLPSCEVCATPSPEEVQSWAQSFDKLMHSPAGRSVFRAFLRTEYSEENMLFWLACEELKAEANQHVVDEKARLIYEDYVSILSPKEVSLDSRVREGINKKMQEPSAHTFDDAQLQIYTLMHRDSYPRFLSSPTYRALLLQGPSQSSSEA
For orientation: Flow cytometry measures light scatter and fluorescence of single cells or particles in a stream.
On to `NS(=O)(=O)c1ccc(N/N=C/c2ccc(O)c(O)c2O)c([N+](=O)[O-])c1`, for which the EC50 was 109 nM.

Staying with this experiment, now noted: Bead-bound RGS19 and AF488-Galphao binding, measured here: Ki calculated from EC50.
`CCN=c1scc(C)n1/N=C/c1ccc(O)c(O)c1O`: the Ki is 350 nM.
Regarding `CC(=O)OCCCNc1cc(Sc2nc3ccccc3s2)c2nonc2c1[N+](=O)[O-]`, the Ki was 10 nM.
On to `CC1(C)OC(=O)C(=Cc2ccc(-c3ccc(S(N)(=O)=O)cc3)o2)C(=O)O1`, for which the inhibitory constant (Ki) was 230 nM.
For `NS(=O)(=O)c1ccc(N/N=C/c2ccc(O)c(O)c2O)c([N+](=O)[O-])c1`, the inhibitory constant (Ki) is 100 nM.
The same measure, in the same setting: as for `Cc1cccc(N2CCN(C(=O)Cn3sc4nc(C)cc(C)c4c3=O)CC2C)c1` (configuration not stated), the figure is 90 nM; as for `CCC(=O)NC(c1ccc(C)cc1)c1cc([N+](=O)[O-])c2cccnc2c1O` (configuration not stated), 1160 nM.
As for `COc1ccc(C2=CC(=O)C=CC2=O)cc1`, the Ki is 160 nM.
Regarding `Cc1cc(Cl)ccc1N=c1ssnc1Cl`, the Ki was 110 nM.
The same measure, in the same setting: as for `Cc1cccc(N2CCN(C(=O)COc3nsc4nc(C)cc(C)c34)CC2C)c1` (configuration not stated), the figure is 550 nM; as for `CCOC(=O)c1sc(NC(=O)CSc2nnc(Cc3ccccc3)o2)c(C#N)c1C`, 140 nM; as for `Cc1[nH]n(-c2ccccc2)c(=S)c1C=NCCCN=Cc1c(C)[nH]n(-c2ccccc2)c1=S`, 50 nM.
Same read-out and setting: next, `CN1CCN(C2=C(Cl)C(=O)C(c3cnc(N4CCCCC4)s3)=C(Cl)C2=O)CC1`: 30 nM; `CN=c1scc(C)n1/N=C/c1ccc(O)c(O)c1O`: 200 nM; `O=C(NCCCN1CCOCC1)c1sc2cc([N+](=O)[O-])ccc2c1Cl`: 460 nM.
With `O=C(Cc1csc(N2CCOCC2)n1)N/N=C/c1ccc(O)c(O)c1O`, the inhibitory constant (Ki) was 750 nM.
In the case of `O=C1C(Cl)=C(N2CCCCC2)C(=O)C(Cl)=C1c1cnc(N2CCCCC2)s1`, the Ki is 80 nM.

In general, EC50 refers to the midpoint of the concentration-response curve. By Ki is commonly meant a measure of affinity in units of concentration, obtained from inhibition or displacement.
